pIC50: −log10 of the molar value.
Target: 5-hydroxytryptamine receptor 2A (Homo sapiens, UniProt P28223)
Experiment: Displacement of [3H]ketanserin from human 5HT2A receptor expressed in CHOK1 cells
Summary of the method: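 Membranes from confluent CHO K1 cells expressing human 5-HT2A were incubated with [3H]ketanserin (76 Ci/mmol) for 15 min at 37 °C with shaking at 180 rpm. Buffer was 50 mM Tris pH 7.7, 0.1% ascorbate, pargyline, MgSO4 and 0.5 mM EDTA. Bound and free ligand were separated by GF/B filtration and the filters counted. Mianserin defined non-specific binding. Five-point log titrations were fitted with a four-parameter curve to give IC50 and Ki.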

Chain of 5-hydroxytryptamine receptor 2A (P28223 whole entry): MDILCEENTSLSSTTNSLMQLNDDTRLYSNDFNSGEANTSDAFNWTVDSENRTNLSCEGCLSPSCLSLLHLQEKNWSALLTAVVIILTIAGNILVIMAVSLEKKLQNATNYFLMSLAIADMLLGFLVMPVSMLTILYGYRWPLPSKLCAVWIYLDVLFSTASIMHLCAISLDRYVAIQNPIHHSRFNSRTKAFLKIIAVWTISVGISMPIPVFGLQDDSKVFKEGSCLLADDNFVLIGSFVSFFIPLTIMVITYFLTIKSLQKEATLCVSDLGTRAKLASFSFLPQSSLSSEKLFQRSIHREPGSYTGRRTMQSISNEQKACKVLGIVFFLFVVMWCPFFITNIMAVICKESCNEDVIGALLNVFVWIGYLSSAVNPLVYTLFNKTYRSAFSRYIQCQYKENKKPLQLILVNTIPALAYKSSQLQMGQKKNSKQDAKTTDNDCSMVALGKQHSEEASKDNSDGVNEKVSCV

| pIC50 | SMILES |
| --- | --- |
| < 6.00 | Cc1ccc(C2=NCCN=C(N3CCNCC3)C2)cc1 [5-(piperazin-1-yl)-7-p-tolyl-2,3-dihydro-1H-1,4-diazepine] |
| < 6.00 | Cc1ccc(C2=NCCN=C(N3CCOCC3)C2)cc1 [5-morpholino-7-p-tolyl-2,3-dihydro-1H-1,4-diazepine] |
| < 6.00 | CCN(CC)C1=NCCN=C(c2ccccc2F)C1 [N,N-diethyl-7-(2-fluorophenyl)-2,3-dihydro-1H-1,4-diazepin-5-amine] |
| < 6.00 | CCN(CC)C1=NCCN=C(c2ccc(C)cc2)C1 [N,N-diethyl-7-p-tolyl-2,3-dihydro-1H-1,4-diazepin-5-amine] |
| 7.96 | CC(C)(C)NC1=NCCN=C(c2ccc(F)cc2F)C1 [N-tert-butyl-7-(2,4-difluorophenyl)-2,3-dihydro-1H-1,4-diazepin-5-amine] |
| 7.96 | Cc1ccc(C2=NCCN=C(NC(C)(C)C)C2)cc1 [N-tert-butyl-7-p-tolyl-2,3-dihydro-1H-1,4-diazepin-5-amine] |
